Reference: ChEMBL document CHEMBL3351374, “Semisynthetic teicoplanin derivatives as new influenza virus binding inhibitors: synthesis and antiviral studies” (Bioorg Med Chem Lett, 2014)

Assays:
[1] = system: Influenza A virus; experiment: Antiviral activity against Influenza A virus (A/PR/8/34(H1N1)) infected in MDCK cells assessed as reduction in host cell viability after 72 hrs by MTS assay; assay type: functional, organism-based; conditions: A/Puerto Rico/8/1934(H1N1)
[2] = system: Influenza A virus; experiment: Antiviral activity against Influenza A virus A/Virginia/ATCC3/2009 infected in MDCK cells assessed as virus-induced cytopathic effect after 72 hrs by microscopy; assay type: functional, organism-based; conditions: A/Virginia/ATCC3/2009, MDCK
[3] = system: Influenza A virus; experiment: Antiviral activity against Influenza A virus A/Virginia/ATCC3/2009 infected in MDCK cells assessed as reduction in host cell viability after 72 hrs by MTS assay; assay type: functional, organism-based; conditions: A/Virginia/ATCC3/2009, MDCK
[4] = Antiviral activity against Influenza A virus (A/HK/7/1987(H3N2)) infected in MDCK cells assessed as virus-induced cytopathic effect after 72 hrs by microscopy; assay type: functional, cell-based, Influenza A virus (A/Hong Kong/7/1987(H3N2))
[5] = Antiviral activity against Influenza A virus (A/HK/7/1987(H3N2)) infected in MDCK cells assessed as reduction in host cell viability after 72 hrs by MTS assay; assay type: functional, cell-based, Influenza A virus (A/Hong Kong/7/1987(H3N2))
[6] = Cytotoxicity against MDCK cells assessed as reduction in cell viability after 72 hrs by MTS assay; assay type: cell-based, Canis lupus familiaris; conditions: dog
[7] = Cytotoxicity against MDCK cells assessed as change in cell morphology after 72 hrs by microscopy; assay type: cell-based, Canis lupus familiaris; conditions: dog
How it was run: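 Uninfected MDCK cells exposed to compound. MCC is the minimal concentration causing minimal alterations in cell morphology, assessed by microscopy.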

[8] = system: Influenza B virus; experiment: Antiviral activity against Influenza B virus (B/HK/05/1972) infected in MDCK cells assessed as virus-induced cytopathic effect after 72 hrs by microscopy; assay type: functional, cell-based; conditions: B/Hong Kong/05/1972, MDCK
[9] = system: Influenza B virus; experiment: Antiviral activity against Influenza B virus (B/HK/05/1972) infected in MDCK cells assessed as reduction in host cell viability after 72 hrs by MTS assay; assay type: functional, cell-based; conditions: B/Hong Kong/05/1972, MDCK
[10] = system: Influenza A virus; experiment: Antiviral activity against Influenza A virus (A/PR/8/34(H1N1)) infected in MDCK cells assessed as virus-induced cytopathic effect after 72 hrs by microscopy; assay type: functional, organism-based; conditions: A/Puerto Rico/8/1934(H1N1)
[11] = Cytotoxicity against chicken RBC assessed as minimum concentration required for hemagglutination by microscopy; assay type: cell-based, Gallus gallus; conditions: erythrocyte
How it was run: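 Chicken red blood cells incubated with compound without virus. The value is the minimal concentration causing hemagglutination.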

[12] = Inhbition of Influenza A virus (A/X-31(H3N2) hemagglutinin binding to 2 hrs compound pre-incubated MDCK cells assessed as reduction in viral RNA measured after 1 hr by RT-qPCR analysis; assay type: cell-based
How it was run: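 Influenza virus binding to MDCK host cells measured with compound at 50, 10, 2 and 0.4 µM.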

[13] = Selectivity ratio of CC50 for MDCK cells assessed as reduction in cell viability after 72 hrs by MTS assay to EC50 for Influenza A virus A/Virginia/ATCC3/2009 infected in MDCK cells; assay type: cell-based; conditions: dog, read-out: Ratio CC50/EC50
[14] = Selectivity ratio of MCC for MDCK cells assessed as change in cell morphology after 72 hrs by microscopy to EC50 for Influenza A virus A/Virginia/ATCC3/2009 infected in MDCK cells; assay type: cell-based; conditions: dog
[15] = Retention time of the compound by HPLC method; assay type: physicochemical
[16] = system: Bacillus spizizenii; experiment: Antibacterial activity against Bacillus subtilis ATCC 6633 by broth microdilution method; assay type: functional
[17] = system: Staphylococcus aureus; experiment: Antibacterial activity against methicillin-sensitive Staphylococcus aureus ATCC 29213 by broth microdilution method; assay type: functional
[18] = system: Staphylococcus aureus; experiment: Antibacterial activity against methicillin-resistant Staphylococcus aureus ATCC 33591 by broth microdilution method; assay type: functional
[19] = system: Staphylococcus epidermidis; experiment: Antibacterial activity against biofilm forming Staphylococcus epidermidis ATCC 35984 by broth microdilution method; assay type: functional
[20] = system: Enterococcus faecalis; experiment: Antibacterial activity against Enterococcus faecalis ATCC 29212 by broth microdilution method; assay type: functional
[21] = system: Staphylococcus epidermidis; experiment: Antibacterial activity against biofilm forming Staphylococcus epidermidis harboring mecA gene by broth microdilution method; assay type: functional
[22] = system: Enterococcus faecalis; experiment: Antibacterial activity against vanA gene-positive Enterococcus faecalis 15376 by broth microdilution method; assay type: functional
[23] = system: Enterococcus faecalis; experiment: Antibacterial activity against vanA gene-positive Enterococcus faecalis ATCC 51299 by broth microdilution method; assay type: functional
[24] = system: Influenza A virus; experiment: Antiviral activity against Influenza A virus infected in chicken RBC assessed as minimum concentration required for inhibition of 4 hemagglutinating units of virus-induced hemagglutination after 1 hr by microscopy; assay type: functional
How it was run: (§1)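 Chicken red blood cells incubated with virus at 1, 2 or 4 HA-U plus compound. The value is the minimal concentration causing inhibition of hemagglutination.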

[25] = system: Influenza A virus; experiment: Antiviral activity against Influenza A virus infected in chicken RBC assessed as minimum concentration required for inhibition of 2 hemagglutinating units of virus-induced hemagglutination after 1 hr by microscopy; assay type: functional; how it was run: as §1
[26] = system: Influenza A virus; experiment: Antiviral activity against Influenza A virus infected in chicken RBC assessed as minimum concentration required for inhibition of 1 hemagglutinating unit of virus-induced hemagglutination after 1 hr by microscopy; assay type: functional; how it was run: as §1

Compound	EC50 [1] [µM]	EC50 [2] [µM]	EC50 [3] [µM]	EC50 [4] [µM]	EC50 [5] [µM]	CC50 at 72 h [6] [µM]	MCC at 72 h [7] [µM]	EC50 [8] [µM]	EC50 [9] [µM]	EC50 [10] [µM]	Retention_time [15] [min]	further results
NC12CC3CC(CC(C3)C1)C2 [AMANTADINE]	111	> 500	> 500	0.45	0.5	> 500	> 500	> 500	> 500			
CCCCCCCCO[C@@H]1[C@@H](OCCCCCCCC)[C@@H](OC)O[C@H](COCCOCCOCCOCCOCc2cn([C@H]3C(=O)N[C@@H]4Cc5ccc(c(Cl)c5)Oc5cc6cc(c5O)Oc5ccc(cc5Cl)[C@@H](O[C@@H]5O[C@H](CO)[C@@H](O)[C@H](O)[C@H]5NC(C)=O)[C@@H]5NC(=O)[C@H](NC(=O)[C@@H]6NC(=O)[C@@H](NC4=O)c4cc(O)cc(c4)Oc4cc3ccc4O)c3ccc(O)c(c3)-c3c(O)cc(O)cc3[C@@H](C(=O)O)NC5=O)nn2)[C@H]1OCc1ccc(OC)cc1	1.2	1.4	< 0.8	1.8	1.2	11	20	> 100	1.5	0.8	8.16	Activity [11]: 50 µM; IC50 [12]: 4.7 µM; selectivity ratio at 72 h [13]: 4; selectivity ratio at 72 h [14]: 4
COc1ccc(CO[C@H]2[C@H](OC)[C@@H](OC)[C@@H](OC)O[C@@H]2COCCOCCOCCOCCOCc2cn([C@H]3C(=O)N[C@@H]4Cc5ccc(c(Cl)c5)Oc5cc6cc(c5O)Oc5ccc(cc5Cl)[C@@H](O[C@@H]5O[C@H](CO)[C@@H](O)[C@H](O)[C@H]5NC(C)=O)[C@@H]5NC(=O)[C@H](NC(=O)[C@@H]6NC(=O)[C@@H](NC4=O)c4cc(O)cc(c4)Oc4cc3ccc4O)c3ccc(O)c(c3)-c3c(O)cc(O)cc3[C@@H](C(=O)O)NC5=O)nn2)cc1	> 100	> 100	> 100	> 100	> 100	47	≥ 20	> 100	> 100	> 100	5.73	
NC(=O)c1ncn([C@@H]2O[C@H](CO)[C@@H](O)[C@H]2O)n1 [RIBAVIRIN]	21			6.8	7.3	> 100	≥ 20		8.2			
C.CCCCCCCCO[C@H]1[C@@H](OC)O[C@H](COCCOCCOCCOCCOCc2cn([C@H]3C(=O)N[C@@H]4Cc5ccc(c(Cl)c5)Oc5cc6cc(c5O)Oc5ccc(cc5Cl)[C@@H](O[C@@H]5O[C@H](CO)[C@@H](O)[C@H](O)[C@H]5NC(C)=O)[C@@H]5NC(=O)[C@H](NC(=O)[C@@H]6NC(=O)[C@@H](NC4=O)c4cc(O)cc(c4)Oc4cc3ccc4O)c3ccc(O)c(c3)-c3c(O)cc(O)cc3[C@@H](C(=O)O)NC5=O)nn2)[C@@H](O)[C@@H]1OCCCCCCCC												MIC [16]: 4 µg/mL; MIC [17]: 16 µg/mL; MIC [18]: 8 µg/mL; MIC [19]: 8 µg/mL; MIC [20]: 2 µg/mL; MIC [21]: 256 µg/mL; MIC [22]: 8 µg/mL; MIC [23]: 4 µg/mL; Activity [24]: 3.1 µM; Activity [25]: 0.78 µM; Activity [26]: 0.39 µM
